{"source": "ChEMBL document CHEMBL4261550", "about": "“Triazolopyrimidines identified as reversible myeloperoxidase inhibitors” (Medchemcomm, 2017)", "key": {"[1]": {"target": "T1, Myeloperoxidase (Homo sapiens) (UniProt P05164)", "T1 sequence (whole entry)": "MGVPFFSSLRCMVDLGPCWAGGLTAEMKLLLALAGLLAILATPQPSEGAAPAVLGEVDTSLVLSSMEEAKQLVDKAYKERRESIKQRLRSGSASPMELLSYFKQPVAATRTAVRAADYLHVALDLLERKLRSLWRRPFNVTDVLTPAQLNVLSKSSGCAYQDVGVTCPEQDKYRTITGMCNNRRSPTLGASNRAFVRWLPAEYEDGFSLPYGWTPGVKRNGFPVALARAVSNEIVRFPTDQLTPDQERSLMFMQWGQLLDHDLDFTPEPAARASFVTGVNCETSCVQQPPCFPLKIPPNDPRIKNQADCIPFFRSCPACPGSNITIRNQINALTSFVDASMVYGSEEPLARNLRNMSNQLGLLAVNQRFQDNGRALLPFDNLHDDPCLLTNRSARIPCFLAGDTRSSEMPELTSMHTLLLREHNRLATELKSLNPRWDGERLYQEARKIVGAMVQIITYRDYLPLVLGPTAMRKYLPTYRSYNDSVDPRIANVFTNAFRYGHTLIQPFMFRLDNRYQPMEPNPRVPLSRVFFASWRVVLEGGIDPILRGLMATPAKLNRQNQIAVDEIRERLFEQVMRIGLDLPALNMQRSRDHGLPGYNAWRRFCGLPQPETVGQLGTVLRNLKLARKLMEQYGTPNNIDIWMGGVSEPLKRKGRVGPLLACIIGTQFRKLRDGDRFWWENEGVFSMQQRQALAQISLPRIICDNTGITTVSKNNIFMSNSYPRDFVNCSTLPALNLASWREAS", "test": "Reversible inhibition of human MPO peroxidase activity at 50 to 250 nM preincubated for up to 30 mins followed by H2O2 addition and 2 to 10 times compound dilution measured at 30 secs time interval for 5 mins by amplex red reagent based fluorescence assay", "method_in_brief": "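20 nM MPO in phosphate buffer with 100 nM H2O2 and inhibitor at 2–10-fold enzyme concentration. Controls: 0.2% DMSO, irreversible hydrazide. Aliquots taken after 2, 10, 20 and 30 min and passed through a G50 spin column. 5 µL flow-through assayed by Amplex Red; initial rate gave % activity remaining versus control. Also run with 100 mM NaCl and 150 µM L-methionine.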"}, "[2]": {"target": "Cytochrome P450 3A4 (Homo sapiens, UniProt P08684)", "sequence (P08684 whole entry)": "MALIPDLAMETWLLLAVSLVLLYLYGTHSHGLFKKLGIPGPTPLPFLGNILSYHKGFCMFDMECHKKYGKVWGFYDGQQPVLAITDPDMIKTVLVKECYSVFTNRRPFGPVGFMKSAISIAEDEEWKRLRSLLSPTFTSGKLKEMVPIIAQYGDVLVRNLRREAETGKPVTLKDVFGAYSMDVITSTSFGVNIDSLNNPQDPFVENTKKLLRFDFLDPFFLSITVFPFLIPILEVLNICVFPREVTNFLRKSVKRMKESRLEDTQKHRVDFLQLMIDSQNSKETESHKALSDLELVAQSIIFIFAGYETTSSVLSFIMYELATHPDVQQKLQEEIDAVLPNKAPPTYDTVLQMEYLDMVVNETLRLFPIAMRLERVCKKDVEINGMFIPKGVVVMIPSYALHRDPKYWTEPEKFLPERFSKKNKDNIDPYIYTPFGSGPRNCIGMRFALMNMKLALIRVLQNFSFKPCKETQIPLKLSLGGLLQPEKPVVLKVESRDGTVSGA", "test": "Inhibition of CYP3A4 (unknown origin)", "type": "ADME"}, "[3]": {"test": "Protein binding in mouse plasma", "type": "ADME, cell-free", "conditions": "read-out: PPB (converted)"}, "[4]": {"tested_on": "Mus musculus", "test": "In vivo inhibition of MPO in PMA-stimulated C57BL6 mouse neutrophil degranulation model assessed as reduction in HOCl production at 30 mg/kg, po pretreated for 20 mins followed by PMA stimulation and measured after 2 mins by luminol chemiluminescence assay relative to control", "type": "functional", "method_in_brief": "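C57Bl6 mice dosed orally 30 mpk or vehicle 20 min before retro-orbital PMA 0.62 mg/kg; blood drawn 2 min after PMA and held on ice; 100 μL blood mixed with luminol, chemiluminescence read kinetically 25 min at 37 °C, HOCl production rate calculated.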"}, "[5]": {"tested_on": "Mus musculus", "test": "In vivo inhibition of MPO in PMA-stimulated C57BL6 mouse neutrophil degranulation model assessed as reduction in HOCl production at 100 mg/kg, po pretreated for 20 mins followed by PMA stimulation and measured after 2 mins by luminol chemiluminescence assay relative to control", "type": "functional"}, "[6]": {"test": "Ratio of plasma concentration in PMA-stimulated C57BL6 mouse neutrophil degranulation model at 30 mg/kg, po after 20 mins to in vitro IC50 for MPO in PMA-stimulated human neutrophils", "type": "ADME, organism-based", "conditions": "in vivo"}, "[7]": {"target": "T2, Myeloperoxidase (Homo sapiens, UniProt P05164)", "T2 sequence (P05164 whole entry)": "T1 sequence (whole entry)", "test": "Inhibition of human MPO chlorination activity assessed as reduction in ApoA1-mediated [1,2 3H]-cholesterol efflux in PMA-stimulated human THP1 cells preincubated with enzyme and ApoA1 for 30 mins in presence of H2O2 followed by addition to THP1 cells and measured after overnight incubation"}}, "note": "pEC50, pIC50: −log10 of the molar value. Calls of active or inactive are those of the source. The rule behind the calls is not given here.", "data": [{"smiles": "Nc1nc(OCc2ccccc2)c2[nH]nnc2n1", "values": [{"measurement": "inhibition", "setting": "[1]", "value": "Active"}, {"measurement": "pIC50", "setting": "[2]", "value": 4.85}, {"measurement": "fraction unbound", "setting": "[3]", "value": 0.13}, {"measurement": "inhibition in vivo at 30 mg/kg", "setting": "[4]", "value": 50, "unit": "%"}, {"measurement": "inhibition in vivo at 100 mg/kg", "setting": "[5]", "value": 70, "unit": "%"}, {"measurement": "Ratio", "setting": "[6]", "value": 36}, {"measurement": "pEC50", "setting": "[7]", "value": 5.00}]}]}
